The values below come from PMC9884082 (Journal of Medicinal Chemistry, 2023).

Data set [1] deals with colon cancer cell line HT-29 spheroids. The data set can be described thus: Spheroid inhibition assay. It is filed as cell-based, human. Summed up:
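HT-29 cells (≤6 passages) were seeded at 100–300 cells/well in low-adhesion plates. Medium was stem cell medium: DMEM:F12 with B27, 20 ng/mL EGF and 10 ng/mL FGF. After brief incubation, vehicle or test compound was added. After 3–7 days, spheroids of 50–150 μm were counted by phase-contrast microscopy as percent of vehicle. IC50 came from normalized sigmoidal regression; ≥3 replicates.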

In the next data set the test system is HT-29 monolayer culture. The data set can be described thus: Cell proliferation. It is filed as cell-based, human. Particulars: MTT, 60-72 h. The gist of the method:
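HT-29 cells kept as monolayers in DMEM:F-12 with 10% FBS and 1% penicillin/streptomycin, passaged before 70% confluence. About 2.5 × 10³ cells/well were incubated overnight (37 °C, 5% CO₂), then exposed to test compound for 60–72 h. MTT (5 mg/mL stock in PBS) was added for 2–3 h and crystals dissolved in DMSO. A590 was read and growth expressed as percent of vehicle; ≥3 replicates.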

Data set [2] has as its system pooled normal human plasma. The data set can be described thus: Human plasma clotting time. It is filed as biochemical. To be noted: ∼34 to ∼68 s. The gist of the method:
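APTT was run in a fibrometer by one-stage recalcification. Test compound was mixed with citrated pooled normal human plasma and prewarmed APTT reagent (ellagic acid). After 4 min at 37 °C, clotting was started with prewarmed 25 mM CaCl₂ and time to clot recorded. A quadratic trend line fitted to the data gave the concentration doubling clotting time.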

The nature of data set [3]: Mouse tail bleeding study. It is filed as in vivo, wild-type ICR mice. Particulars: IV; NSGMs 1–100 mg/kg, enoxaparin 224 μg/kg.
The subject of the next data set is HT-29 xenografts. The data set can be described thus: HT-29 xenograft after FUOX enrichment, IP G2C, FUOX or G2C+FUOX. The class given is in vivo, NCr nude mice. Summed up:
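1 × 10⁶ unsorted HT-29 cells were injected subcutaneously into NCr nude mice. Palpable tumors received 25 mg/kg 5-fluorouracil plus 2 mg/kg oxaliplatin IP weekly for 3 weeks. Mice were randomized to vehicle, test compound 50 mg/kg IP three times/week (8 doses), continued 5-FU/oxaliplatin, or both. Tumor volume was followed to sacrifice (n = 2/group) and compared with vehicle.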

Data set [4] relates to CD133+/CXCR4+ (Dual Hi) HT-29 xenografts. The data set can be described thus: Dual Hi HT-29 xenograft after FUOX enrichment, oral G2C or IP G2.2. The class given is in vivo, NCr nude mice. Particulars: for tumor growth compared to vehicle: experiment 2, G2.2 100 mg/kg IP 3 times/week, G2C 100 mg/kg PO 5 times/week, 3 weeks. The gist of the method: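 1 × 10⁵ CD133⁺/CXCR4⁺ HT-29 cells were injected subcutaneously into NCr nude mice. Palpable tumors received 50 mg/kg 5-FU plus 5 mg/kg oxaliplatin IP weekly for 3 weeks. Mice were randomized to vehicle or test compound 100 mg/kg PO 5 times/week for 3 weeks, or, in a second experiment, parent 100 mg/kg IP 3 times/week. Xenograft single cells were assessed for 1–3° spheroids. CD133/CXCR4/LGR5 cells were quantified by flow cytometry (30 min staining, 4 °C).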

In data set [5] the test system is intestinal crypt-derived organoids. The data set can be described thus: Ex vivo intestinal crypt-derived organoids from treated mice. It is filed as in vivo.
The next data set concerns colon xenografts. Particulars: cited from earlier work.
The mark [6] stands for this setting: HT-29 spheroids, relative to G2.2.

Several values for one entry are separate records, joined by “and”; a condition that tells them apart may be missing. Equal entries are not always repeated. Entries after “also recorded” stand apart in the source; their conditions may differ.

For `O=c1cc(-c2ccc(OS(=O)(=O)[O-])cc2)oc2cc(OS(=O)(=O)[O-])cc(OCC3CCC(COc4cc(OS(=O)(=O)[O-])cc5oc(-c6ccc(OS(=O)(=O)[O-])cc6)cc(=O)c45)CC3)c12.[Na+].[Na+].[Na+].[Na+]` (stereo not drawn) [MAD1, Sodium 4-Oxo-5-((4-(((4-oxo-7-(sulfonatooxy)-2-(4-(sulfonatooxy)phenyl)-4H-chromen-5-yl)oxy)methyl)cyclohexyl)methoxy)-2-(4-(sulfonatooxy)phenyl)-4H-chromen-7-yl Sulfate], the “fold weaker than G2.2 (spheroid potency)” value in data set [1] (setting [6]) is “about 1.6 fold”. Also, the “fold lower potency than MQD1” value in data set [1] (eight (MQD1) to four (MAD1) sulfate groups) came to 11.4 fold. For the same compound, in the data set with HT-29 monolayer culture, the “cytotoxicity under monolayer conditions” value is reported as “did not display significant cytotoxicity”.
On to `CC(C)CCC[C@@H](C)[C@H]1CC[C@H]2[C@@H]3CC=C4C[C@@H](OCCOc5cc(-c6oc7cc(OS(=O)(=O)[O-])cc(OCCCOc8cc(OS(=O)(=O)[O-])cc9oc(-c%10ccc(OS(=O)(=O)[O-])c(OS(=O)(=O)[O-])c%10)c(OS(=O)(=O)[O-])c(=O)c89)c7c(=O)c6OS(=O)(=O)[O-])ccc5OS(=O)(=O)[O-])CC[C@]4(C)[C@H]3CC[C@]12C.[Na+].[Na+].[Na+].[Na+].[Na+].[Na+].[Na+]` [G2C, Sodium 4-(5-(3-((2-(3-(2-(((8S,9S,10R,13R,14S,17R)-10,13-Dimethyl-17-((R)-6-methylheptan-2-yl)-2,3,4,7,8,9,10,11,12,13,14,15,16,17-tetradecahydro-1H-cyclopenta[a]phenanthren-3-yl)oxy)ethoxy)-4-(sulfonatooxy)phenyl)-4-oxo-3,7-bis(sulfonatooxy)-4H-chromen-5-yl)oxy)propoxy)-4-oxo-3,7-bis(sulfonatooxy)-4H-chromen-2-yl)-1,2-phenylene Bis(sulfate)], for which, in the data set with HT-29 monolayer culture, the “cytotoxicity under monolayer conditions” value is listed as “significantly cytotoxic at ∼100 μM”. Also, the “concentration required for 2-fold increase in APTT” value in data set [2] was roughly 300 µM. The “blood loss, tail bleeding” value in data set [3] is recorded as “did not exhibit much tail bleeding phenotype”. The “inhibition of xenografts compared to vehicle” value with HT-29 xenografts (G2C 50 mg/kg IP (Figure 6B)) amounted to 30%. The animal weight entry in the data set on HT-29 xenografts (G2C 50 mg/kg IP alone or with FUOX) was “no significant change in animal weight”. Further, the “expression of DCAMKL1 and BMI-1 in xenograft lysate” value in the data set with HT-29 xenografts (Western blots) is “inhibition in the expression of DCAMKL1 (CSC marker) and BMI-1 (self-renewal marker)”. In addition, in the data set on HT-29 xenografts (ex vivo in CSC media, compared to vehicle), the “3 and 4° spheroid formation from xenograft-derived cells” value is “significant inhibition of self-renewing CSCs”. Further, in data set [4] (daily oral G2C), the animal weight entry is listed as “did not lose weight” and the “bleeding at the site of injection or in organs” value was “no obvious sign of major bleeding”. Moreover, in data set [4] (experiment 1, G2C 100 mg/kg PO), the “3° spheroid formation from xenograft-derived cells” value is reported as “significantly inhibited”. For the same compound, the “Dual Hi cell-induced tumor growth” value in data set [4] (experiment 1, G2C 100 mg/kg PO 5 times/week for 3 weeks) is on record as “significantly inhibited Dual Hi cell-induced tumor growth”. The “tumor growth compared to vehicle” value in data set [4] is on record as “seemed to reduce tumor growth; also recorded: higher growth inhibition”. For the same compound, in data set [4] (flow cytometry, oral G2C), the “proportion of CD133+/CXCR4+ (Dual Hi) and LGR5 cells in xenografts” value was “significantly lower”. The “blood chemistry compared to vehicle” value in data set [4] (oral G2C) is “did not produce any significant change in blood chemistry”. The “ex vivo growth of organoids derived from intestinal crypts” value in data set [5] (after IP G2C 50 mg/kg alone or with FUOX) is listed as “did not inhibit ex vivo growth of organoids derived from intestinal crypts”. Also, the “intestinal crypt-derived organoid growth” value in data set [5] (after oral G2C 100 mg/kg 5 times/week for 3 weeks) is recorded as “did not reduce intestinal crypt-derived organoid growths”.
Turning to `O=c1c(OS(=O)(=O)[O-])c(-c2ccc(OS(=O)(=O)[O-])c(OS(=O)(=O)[O-])c2)oc2cc(OS(=O)(=O)[O-])cc(OCCCOc3cc(OS(=O)(=O)[O-])cc4oc(-c5ccc(OS(=O)(=O)[O-])c(OS(=O)(=O)[O-])c5)c(OS(=O)(=O)[O-])c(=O)c34)c12.[Na+].[Na+].[Na+].[Na+].[Na+].[Na+].[Na+].[Na+]` [G2.2, Sodium 4-(5-(3-((2-(3,4-Bis(sulfonatooxy)phenyl)-4-oxo-3,7-bis(sulfonatooxy)-4H-chromen-5-yl)oxy)propoxy)-4-oxo-3,7-bis(sulfonatooxy)-4H-chromen-2-yl)-1,2-phenylene Bis(sulfate)], in data set [2], the “concentration required for 2-fold increase in APTT” value stood at 900 µM. Further, the “tumor growth compared to vehicle” value in data set [4] is given as “seemed to reduce tumor growth”. In addition, in the data set with colon xenografts, the “expression of BMI-1 (CSC self-renewal marker)” value was “significant reduction in the expression of BMI-1” and the “expression of colon CSC markers” value was “inhibited the expression of CD133^+, CXCR4^+, DCAMLK1, and/or LGR5 markers”. Also, in the data set with colon xenografts (parenterally administered), the “growth of colon xenografts and toxicity” value is on record as “inhibits the growth of colon xenografts without any toxicity to vital organs or bleeding consequences”.
Turning to `O=c1c(OS(=O)(=O)[O-])c(-c2ccc(OS(=O)(=O)[O-])c(OS(=O)(=O)[O-])c2)oc2cc(OS(=O)(=O)[O-])cc(OCC3CCC(COc4cc(OS(=O)(=O)[O-])cc5oc(-c6ccc(OS(=O)(=O)[O-])c(OS(=O)(=O)[O-])c6)c(OS(=O)(=O)[O-])c(=O)c45)CC3)c12.[Na+].[Na+].[Na+].[Na+].[Na+].[Na+].[Na+].[Na+]` (stereo not drawn) [MQD1, Sodium 4-(5-((4-(((2-(3,4-Bis(sulfonatooxy)phenyl)-4-oxo-3,7-bis(sulfonatooxy)-4H-chromen-5-yl)oxy)methyl)cyclohexyl)methoxy)-4-oxo-3,7-bis(sulfonatooxy)-4H-chromen-2-yl)-1,2-phenylene Bis(sulfate)], the “fold better than G2.2 (spheroid potency, IC50 gain)” value in data set [1] (setting [6]) is 7.3 fold and ~9 fold. The “cytotoxicity under monolayer conditions” value in the data set on HT-29 monolayer culture is “did not display significant cytotoxicity”.
As for enoxaparin [reference compound], in data set [2], the “concentration required for 2-fold increase in APTT” value is 3 µM. The “blood loss, tail bleeding” value in data set [3] is given as “significantly higher blood loss”.
Take `O=c1c(OS(=O)(=O)[O-])c(-c2ccc(OS(=O)(=O)[O-])cc2OS(=O)(=O)[O-])oc2cc(OS(=O)(=O)[O-])cc(OCC3CCC(COc4cc(OS(=O)(=O)[O-])cc5oc(-c6ccc(OS(=O)(=O)[O-])cc6OS(=O)(=O)[O-])c(OS(=O)(=O)[O-])c(=O)c45)CC3)c12.[Na+].[Na+].[Na+].[Na+].[Na+].[Na+].[Na+].[Na+]` (stereo not drawn) [MMD1, Sodium 4-(5-((4-(((2-(2,4-Bis(sulfonatooxy)phenyl)-4-oxo-3,7-bis(sulfonatooxy)-4H-chromen-5-yl)oxy)methyl)cyclohexyl)methoxy)-4-oxo-3,7-bis(sulfonatooxy)-4H-chromen-2-yl)-1,3-phenylene Bis(sulfate)]: the “fold better than G2.2 (spheroid potency, IC50 gain)” value in data set [1] (setting [6]) amounted to 1.7 fold. Further, in the data set with HT-29 monolayer culture, the “cytotoxicity under monolayer conditions” value is listed as “did not display significant cytotoxicity”.
`CC(C)CCC[C@@H](C)[C@H]1CC[C@H]2[C@@H]3CC=C4C[C@@H](OCCCCCCCCOc5cc(-c6oc7cc(OS(=O)(=O)[O-])cc(OCCCOc8cc(OS(=O)(=O)[O-])cc9oc(-c%10ccc(OS(=O)(=O)[O-])c(OS(=O)(=O)[O-])c%10)c(OS(=O)(=O)[O-])c(=O)c89)c7c(=O)c6OS(=O)(=O)[O-])ccc5OS(=O)(=O)[O-])CC[C@]4(C)[C@H]3CC[C@]12C.[Na+].[Na+].[Na+].[Na+].[Na+].[Na+].[Na+]` [G8C, Sodium 4-(5-(3-((2-(3-((8-(((8S,9S,10R,13R,14S,17R)-10,13-Dimethyl-17-((R)-6-methylheptan-2-yl)-2,3,4,7,8,9,10,11,12,13,14,15,16,17-tetradecahydro-1H-cyclopenta[a]phenanthren-3-yl)oxy)octyl)oxy)-4-(sulfonatooxy)phenyl)-4-oxo-3,7-bis(sulfonatooxy)-4H-chromen-5-yl)oxy)propoxy)-4-oxo-3,7-bis(sulfonatooxy)-4H-chromen-2-yl)-1,2-phenylene Bis(sulfate)]: in the data set on HT-29 monolayer culture, the “cytotoxicity under monolayer conditions” value is listed as “significantly cytotoxic at ∼100 μM”. In addition, the “concentration required for 2-fold increase in APTT” value in data set [2] is roughly 37 µM. Besides, in data set [3], the “blood loss, tail bleeding” value was “did not exhibit much tail bleeding phenotype”.
